High-throughput results: PubChem, several laboratories
NF-kB neuron act: activators of NF-kB expression in neurons, primary screen, cell-based, HTS; human neuronal cells, NF-kB reporter expression; hits give high values; fold change at 12.5 µM; 1.6% of 190,000 active; AID 1239, 2008; in the data active means fold change above about 3.3
APP 5'UTR act: activators of APP 5'UTR luciferase reporter, primary screen, SH-SY5Y cells; SH-SY5Y APP 5'UTR luciferase reporter, luminescence; zero percent = DMSO vehicle wells; activation, % at 2 µM; 1% of 190,000 active;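 active means activation above a set limit, based on mean plus 3 SD of controls, cut at about 140% in these data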
FLuc inh counter: firefly luciferase enzyme inhibitors, primary screen, artefact control for luciferase-based inhibitor screens, biochemical, luminescence, ATPLite | Luciferin 4-monooxygenase (Photinus pyralis), P08659 | 10 min | inhibition, % at 10 µM | 1.5% of 200,000 active | AID 1006, 2008;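 active means inhibition above about 50% when tested at 10 µM, limit read from the data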
Target sequence (P08659 whole entry, looked up): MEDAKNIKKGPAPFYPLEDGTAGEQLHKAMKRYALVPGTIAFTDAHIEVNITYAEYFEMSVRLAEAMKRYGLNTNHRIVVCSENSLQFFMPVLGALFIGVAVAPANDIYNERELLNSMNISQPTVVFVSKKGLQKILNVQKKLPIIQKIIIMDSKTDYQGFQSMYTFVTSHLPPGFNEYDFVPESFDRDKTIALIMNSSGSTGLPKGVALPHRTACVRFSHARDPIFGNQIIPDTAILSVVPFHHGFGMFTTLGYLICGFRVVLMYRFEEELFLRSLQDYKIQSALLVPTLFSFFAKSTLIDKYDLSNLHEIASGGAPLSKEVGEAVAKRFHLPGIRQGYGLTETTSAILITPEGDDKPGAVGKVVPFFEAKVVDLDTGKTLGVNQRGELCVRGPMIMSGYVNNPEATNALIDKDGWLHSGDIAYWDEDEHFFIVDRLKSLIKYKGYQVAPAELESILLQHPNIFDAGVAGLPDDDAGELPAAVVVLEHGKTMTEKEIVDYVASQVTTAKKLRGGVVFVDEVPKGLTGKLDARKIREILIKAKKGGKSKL
FLuc act counter: FLuc activators, initial screening, artefact control for FLuc-dependent activation tests, biochemical, ATPlite luminescence. ATPlite luciferase biochemical, 10 min; 0 = ATP-free wells, 1 = DMSO control. activation factor at 10 µM. 200,000 tested, under 10 active. AID 1027, 2008;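 active means luciferase activation factor, scaled between plate controls, of at least 2 with compound at 10 µM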
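System: luciferase plus luciferin reagent, cell-free; medium: PBS as buffer for the ATP substrate; dosing: test compounds dosed from 2 mM stocks in 100% DMSO; timing: 10 min post-reagent at room temperature; measured by: luminescence measurement of luciferase light output; evaluation: luciferase activation, seen as luminescence increase over controls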
STAT1 act: STAT1 signaling activators, primary screen, cell-based, HTS, luciferase reporter; 2.6% of 200,000 active; activation (% of control), % at 5.5 µM; NIH 3T3 STAT1-luciferase reporter, IFN-gamma, luminescence; 100% = IFN-gamma alone, no compound; AID 932, 2007;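 active means activation above the screen-wide mean activation plus 3 SD, cut at about 130% in these data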;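 further: raw ratio to IFN-gamma control signal so 100% means no change and 0% no light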
* = called active by the depositor; . = no result shown. Sampled rows, rich in hits. Any-hit rate of the full collection: about 4.1%.

SMILES	NF-kB neuron act	APP 5'UTR act	FLuc inh counter	FLuc act counter	STAT1 act
O=[N+]([O-])c1nn(-c2ccc(Cl)cc2)n(O)c1=NCc1ccncc1	0.97	-11	-9	1.1	110
CCC(=O)N1CN(S(=O)(=O)c2ccc(C)cc2)CC1C (stereo unspecified)	1.4	10	-7	1.1	95
Cc1ccc(CSc2ncn(-c3ccccc3)n2)cc1	1.8	6	5	0.9	104
CC(=O)Oc1ccc(C(=O)Nc2ccc3c(c2)C(=O)N(CCC(=O)O)C3=O)cc1	0.9	-7	1	1	95
CC1=C/C(=N\NC(=O)c2cccs2)CC(C)(C)C1	1.2	29	-5	1	113
CN(CCO)c1c2c(nc3cc(-c4cccc(F)c4)nn13)CCCC2	2.1	153*	13	0.9	142*
CCOC(=O)Nc1nnc(-c2ccccc2OC)s1	1.6	11	7	0.9	98
Cc1ccc(NC(=S)N2CCC(c3ccccc3)C2)c(Cl)c1 (stereo unspecified)	6.5*	190*	74*	0.3	93
Cc1cccc(-c2cc3nc(C)cc(C)n3n2)c1	5.9*	142*	20	0.8	150*
CCOC(=O)C1=C(c2ccccc2)O/C(=C(/C#N)C(F)(F)F)S1	8.6*	-17	-9	1.1	79
O=C(COc1ccc(S(=O)(=O)NC2CCCCC2)cc1Cl)NCc1cccnc1	0.82	5	1	1	104
COc1ccc(C(=O)OCc2csc(C)n2)c(O)c1	2.9	34	2	1	139*
Cc1c(C(=O)N(C)C)sc2nc(-c3ccccn3)[nH]c(=O)c12	1.4	2	8	0.9	110
CCOC(=O)c1nnn(-c2nonc2N)c1CSc1ccc(C)cc1	1	-3	-7	1.1	94
O=C(Nc1cnc2ccccc2c1)c1cccc(-n2cnnn2)c1	1.4	60	0	1	135*
Cc1csc(=N)n1-c1ccc(Cl)cc1	2.1	35	11	0.9	137*
O=C(CSc1nnc(NC(=O)c2ccco2)s1)Nc1ccc(F)cc1	1.1	-27	16	0.8	101
COc1cccc(-c2nc3ccc([N+](=O)[O-])cc3o2)c1	3.4*	144*	31	0.7	136*
Cc1nn(C2CCS(=O)(=O)C2)c(Cl)c1/C=C/C(=O)OCC(=O)Nc1ccc2c(c1)OCO2 (stereo unspecified)	0.9	5	-1	1	92
O=C(Nc1ccc2c(c1)OCO2)c1cnccn1	2.2	39	21	0.8	130*
Cc1cc(NCCCN2CCOCC2)n2ncc(-c3ccccc3)c2n1	4.4*	156*	15	0.8	147*
Cc1ccc(S(=O)(=O)N2CCN(Cc3nc4sc5c(c4c(=O)[nH]3)CCCC5)CC2)cc1	1	-1	-3	1	103
O=C(CSc1ccc2c(c1)OCCO2)NCc1ccccc1	1.3	6	-4	1	96
CC(=O)c1c(O)c2ccccc2n(C)c1=O	1.3	12	-5	1	98
COc1ccc(/C=N/N=C(\N)c2nonc2N)cc1	9.4*	191*	52*	0.5	73
SMILES	NF-kB neuron act	APP 5'UTR act	FLuc inh counter	FLuc act counter	STAT1 act
Clc1cccc(/C=N/Nc2nnc(Cl)c3ccccc23)c1	1.6	4	3	1	100
COc1ccccc1/C=C/C(=O)OCC(=O)Nc1c(F)cccc1F	1.1	1	64*	0.4	97
O=C(/C=C/Nc1ccc(F)cc1F)c1ccco1	4.9*	152*	97*	0	28
CCOC(=O)CSc1nnc(-c2ccc(Cl)cc2Cl)o1	2	3	56*	0.4	97
Cc1ccc2nsnc2c1NS(=O)(=O)c1c(C)ccc2nsnc12	1.1	11	-4	1	102
Cc1cc(C)n(/N=C/c2cccs2)c(=O)c1C#N	1.3	1	-4	1	91
O=C(O)c1cn(Cc2ccccn2)c(=O)c2ccccc12	0.94	152*	2	1	109
COc1ccc(Nc2nc(C)c(-c3ccccc3)s2)cc1	2.5	82	12	0.9	156*
S=C(Nc1ccccc1)c1nc2ccccc2s1	2.4	101	6	0.9	138*
Cc1ccnc(NC(=O)COc2ccccc2[N+](=O)[O-])c1	1.1	150*	81*	0.2	108
Cc1ccccc1-c1nnc(-c2cccs2)o1	2.1	73	24	0.8	144*
CC1=CCC2C(=O)N(Cc3ccccc3)C(=O)C2C1 (stereo unspecified)	0.86	2	-1	1	99
Cc1ccc(NC2CC(=O)N(CCc3ccccc3)C2=O)cc1 (stereo unspecified)	1.3	8	6	0.9	104
O=C(Cc1cn2ccsc2n1)OCc1ccccc1	5.3*	6	0	1	107
COC(=O)c1cnn(-c2nc(OC)cc(OC)n2)c1C	1.3	4	-5	1.1	97
COc1cc(/C=N/Nc2snc(SC)c2C#N)cc(OC)c1OC	1.7	-8	-1	1	92
CCC(C)/C(C)=N/NC(=O)c1ccc(CSc2nc3ccccc3s2)cc1 (stereo unspecified)	1.3	46	-3	1	130*
COc1nc(-c2ccccc2)ccc1-c1noc(-c2ccccc2)n1	1.2	14	3	1	98
O=C1/C(=C\Nc2ccc(OC(F)(F)F)cc2)CCN1c1ncccn1	3.2	.	-3	1	131*
COc1ccc(C(=O)CSc2nnc(-c3ccco3)c(-c3ccco3)n2)cc1	1.1	-67	3	1	95
O=C(O)CCC(=O)Nc1ccc(-c2nnc(-c3ccco3)o2)cc1	1.1	.	-3	1	97
CCOC(=O)COc1ccc2c3c(c(=O)oc2c1C)CCC3	4.8*	5	0	1	92
O=C(Nc1ccc(N2CCOCC2)c(Cl)c1)c1c(F)c(F)c(F)c(F)c1F	0.78	6	0	1	108
CCOc1ccc(/C=N/NC(=O)c2ccc(Cn3cc([N+](=O)[O-])cn3)o2)cc1	1.5	16	50	0.5	114
COc1cc(C(=O)Nc2cc(-c3nc4cc(C)ccc4o3)ccc2C)cc(OC)c1OC	1.4	7	51*	0.5	118
Nc1ccc(N=Nc2ccc(N)cc2)cc1	3.5*	26	64*	0.4	120
COc1ccc(NC(=O)c2ccc(Br)o2)cc1	2.7	47	46	0.5	122
O=C(Nc1cc2c(oc1=O)CCCC2=O)c1cccc(Cl)c1	1.3	1	-8	1.1	110
COc1ccc2c(c1OC)C(=O)N(c1cccc(C)c1)C2=O	1.5	10	19	0.8	136*
CCc1cccc(N=c2c([N+](=O)[O-])nn(-c3ccc(Cl)cc3)n2O)c1	4.9*	10	-3	1	100
